# In ChEMBL document CHEMBL3785023, “Development and Pharmacological Characterization of Selective Blockers of 2-Arachidonoyl Glycerol Degradation with Efficacy in Rodent Models of Multiple Sclerosis and Pain” (J Med Chem, 2016):
# The source made the active and inactive calls.
# Tests used:
# [1] = tested on: Mus musculus; assay: Reduction of disease index score in myelin oligodendrocyte glycoprotein (35 to 55)-induced C57BL/6J mouse experimental autoimmune encephalomyelitis model of multiple sclerosis at 3 mg/kg, ip dosed on day 6 postimmunization up to 21 day postimmunization measured from day 8 postimmunization; format: functional, organism-based
# Outline: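 Female C57BL/6J mice immunized with MOG35-55 were randomly assigned to groups. They received 3 mg/kg i.p. daily from 6 days post-immunization up to 21±1 d.p.i. AM251 or AM630, 1 mg/kg i.p., was given 10 min before each dose for 14 days. Clinical score was recorded daily and as cumulative score, reported as mean ± SEM. Group sizes were 4–9 mice.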
# [2] = tested on: Mus musculus; assay: Inhibition of demyelination in experimental autoimmune encephalomyelitis C57BL/6J mouse spinal cord at 3 mg/kg, ip administered post CB1 antagonist/inverse agonist AM251 addition by luxol fast blue staining based microscopic analysis; format: functional, organism-based
# Outline: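 EAE induced in female C57BL/6J mice with MOG35-55, then 3 mg/kg i.p. daily. AM251 or AM630 (1 mg/kg), where used, given 10 min before each dose. Spinal cord white matter stained with Luxol Fast Blue and demyelinated areas assessed by microscopy.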
# [3] = tested on: Mus musculus; assay: Reduction of IBA1 positive cells in white matter anterior fasciculus of experimental autoimmune encephalomyelitis C57BL/6J mouse spinal cord at 3 mg/kg, ip administered post CB2 antagonist/inverse agonist AM630 addition by immunofluorescence assay; format: functional, organism-based
# Outline: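 MOG35-55-immunized female C57BL/6J mice were given 3 mg/kg i.p. daily. AM251 or AM630, each at 1 mg/kg, was given 10 min before each dose. Iba1 immunofluorescence with DAPI was done on spinal cord white matter (anterior fasciculus). Positive cells were counted per optic field. One-way ANOVA with Bonferroni test.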
# [4] = tested on: Mus musculus; assay: Antinociceptive activity in CD-1 mouse assessed as inhibition of formalin-induced pain response at 0.1 to 0.3 mg/kg, ip dosed 10 mins before formalin injection measured during late phase; format: functional, organism-based
# Outline: (§1)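 Male CD-1 mice, n = 6 per group, injected with formalin (1.25% in saline, 30 μL) into the dorsal hind paw. Inhibitor (0.1 or 0.3 mg/kg i.p. in 0.5% DMSO/saline) given 10 min before formalin. Where used, AM251 or AM630 (1 mg/kg i.p.) given 10 min before the inhibitor. Time spent lifting, licking, shaking or flinching the injected paw recorded every 5 min over 60 min.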
# [5] = tested on: Mus musculus; assay: Antinociceptive activity in CD-1 mouse assessed as inhibition of formalin-induced late phase pain response at 0.1 to 0.3 mg/kg, ip dosed 10 mins before formalin injection measured every 5 mins for 60 mins in presence of CB1 antagonist/inverse agonist AM251; format: functional, organism-based; outline: as §1
# [6] = tested on: Mus musculus; assay: Antinociceptive activity in CD-1 mouse assessed as inhibition of formalin-induced late phase pain response at 0.1 to 0.3 mg/kg, ip dosed 10 mins before formalin injection measured every 5 mins for 60 mins in presence of CB2 antagonist/inverse agonist AM630; format: functional, organism-based; outline: as §1
# [7] = Selectivity ratio of IC50 for human recombinant C-terminal His-tagged FAAH expressed in sf21 cells to IC50 for recombinant C-terminal His6-tagged human MAGL expressed in Escherichia coli
# Outline: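 Ratio of IC50 values from two radiometric assays, each read by scintillation counting of the aqueous phase after CHCl3/MeOH 1:1 extraction. MGL assay: 10,000xg cytosolic fraction of human recombinant MGL (0.05 µg/sample), 50 mM Tris-HCl pH 7.0, 37 °C, 20 min, 2-arachidonoyl-[3H]-glycerol. FAAH assay: human recombinant FAAH (2 µg/sample), pH 9.5, 37 °C, 30 min, [14C]-anandamide. Means of three experiments.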
# [8] = tested on: Heart; assay: Cardiotoxicity in Langendorff-perfused Sprague-Dawley rat heart assessed as time duration of cardiac cycle length at 0.01 uM by ECG analysis (reference value: 238.38 +/- 9.23 milliseconds); format: toxicity, tissue-based
# [9] = tested on: Heart; assay: Cardiotoxicity in Langendorff-perfused Sprague-Dawley rat heart assessed as time duration of cardiac cycle length at 0.1 uM by ECG analysis (reference value: 238.38 +/- 9.23 milliseconds); format: toxicity, tissue-based
# [10] = tested on: Heart; assay: Cardiotoxicity in Langendorff-perfused Sprague-Dawley rat heart assessed as atrioventricular conduction time at 0.1 uM by ECG analysis (reference value: 45.62 +/- 4.49 milliseconds); format: toxicity, tissue-based
# [11] = tested on: Heart; assay: Cardiotoxicity in Langendorff-perfused Sprague-Dawley rat heart assessed as intraventricular conduction time at 0.001 uM by ECG analysis (reference value: 14.26 +/- 0.71 milliseconds); format: toxicity, tissue-based, Cardiac ventricle
# [12] = tested on: Heart; assay: Cardiotoxicity in Langendorff-perfused Sprague-Dawley rat heart assessed as intraventricular conduction time at 0.01 uM by ECG analysis (reference value: 14.26 +/- 0.71 milliseconds); format: toxicity, tissue-based, Cardiac ventricle
# [13] = tested on: Heart; assay: Cardiotoxicity in Langendorff-perfused Sprague-Dawley rat heart assessed as corrected time duration of action potential at 1 uM by ECG analysis (reference value: 155.26 +/- 2.96 milliseconds); format: toxicity, tissue-based
# [14] = tested on: Mus musculus; assay: In vivo inhibition of MAGL in CD-1 mouse assessed as 2-AG level in pawskin at 0.3 mg/kg, ip coadministered with formalin by LC-MS analysis (reference value: 10.8 +/- 1.5 pmol/g); format: functional
# [15] = tested on: Mus musculus; assay: Toxicity in CD-1 mouse assessed as 2-AG level in spinal cord at 0.3 mg/kg, ip by LC-MS analysis (reference value: 6.4 +/- 0.4 pmol/g); format: organism-based; details: in vivo
# Outline: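 Male CD-1 mice received 0.3 mg/kg i.p. in 0.5% DMSO/saline, with formalin (1.25%, 30 µL) injected into the dorsal hind paw. Paw skin or spinal cord was taken at 5 min post-dose. Tissue was homogenized in CHCl3/MeOH/50 mM Tris-HCl (2:1:1) containing d5-2-AG, extracted with chloroform and analysed by LC-MS. n = 4; ANOVA with Bonferroni test.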
# [16] = tested on: Mus musculus; assay: Toxicity in CD-1 mouse assessed as changes in normal pain threshold at 3 to 10 mg/kg, po measured up to 60 mins by hot plate test; format: organism-based; details: in vivo, 1 h
# [17] = tested on: Salmonella typhimurium; assay: Mutagenicity in Salmonella typhimurium TA98 assessed as increase in number of colonies up to >200 uM by Ames test in presence of S9 fraction; format: toxicity, organism-based; details: salmonella enterica subsp. enterica serovar typhimurium
# [18] = tested on: Salmonella typhimurium; assay: Mutagenicity in Salmonella typhimurium TA100 assessed as increase in number of colonies up to >200 uM by Ames test in presence of S9 fraction; format: toxicity, organism-based; details: salmonella enterica subsp. enterica serovar typhimurium
# [19] = tested on: Heart; assay: Cardiotoxicity in Langendorff-perfused Sprague-Dawley rat heart assessed as heart rate at 0.01 uM by ECG analysis (reference value: 252.78 +/- 9.28 bpm); format: toxicity, tissue-based
# [20] = tested on: Heart; assay: Cardiotoxicity in Langendorff-perfused Sprague-Dawley rat heart assessed as heart rate at 0.1 uM by ECG analysis (reference value: 252.78 +/- 9.28 bpm); format: toxicity, tissue-based
SMILES,Activity [1],inhibition [2],Activity [3],inhibition [4],inhibition [5],inhibition [6],Ratio IC50 [7],Time [8],Time [9],Time [10],Time [11],Time [12],Time [13],Activity [14],Activity [15],Activity [16],Activity [17],Activity [18],Activity [19],Activity [20]
O=C1[C@H](c2ccc(F)cc2)[C@@H](c2ccc3c(c2)OCO3)N1C1CCN(C(=O)n2cncn2)CC1 (racemic) [listing 1 of 2 here],Active,inactive,inactive,Active,inactive,inactive,389,,,,,,,,,,,,,
O=C1[C@H](c2ccc(F)cc2)[C@@H](c2ccc3c(c2)OCO3)N1C1CCN(C(=O)n2cncn2)CC1 (racemic) [listing 2 of 2 here],,,,,,,,236.8 ms,238.15 ms,46.18 ms,14.02 ms,13.5 ms,156.78 ms,14.1 pmol/g,9.7 pmol/g,Non-toxic,Non-toxic,Non-toxic,254.18 bpm,252.65 bpm
